Values after ≈ are worked out from the molar mass of the structure shown.
How the values were obtained:
[1] = test system: HT-29; assay: Cytotoxicity against human HT29 cells by MTT assay; format: functional; conditions: read-out: ED50 (the source's name)
Method in brief: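 HT-29 human colon adenocarcinoma cells; viability read by MTT assay, following a previously described procedure.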

[2] = test system: P388; assay: Cytotoxicity against mouse P388 cells by MTT assay; format: functional; conditions: read-out: ED50 (the source's name)
Method in brief: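 P-388 mouse lymphocytic leukemia cells; viability read by MTT assay, following a previously described procedure.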

Structure (SMILES)	EC50 [1] [µg/mL]	EC50 [2] [µg/mL]
C=C(CC[C@@H](C)[C@H]1CC[C@H]2[C@@H]3C=CC4=C[C@@H]5OC[C@@]4(C[C@@H]5O)[C@H]3CC[C@]12C)C(C)C	> 10	> 10
C[C@H]1CCC[C@@]2(C)C[C@H]3OO[C@@]12C=C3C(C)(C)O	> 10	> 10
C=C(C)[C@@]1(OO)CC[C@]2(C)[C@H]3CC[C@@H](C)[C@H]3[C@@H]21	0.5 (≈ 2.12 µM)	0.3 (≈ 1.27 µM)
C=C(CC[C@@H](C)[C@H]1CC[C@H]2[C@@H]3C=CC4=CC=CC[C@]4(CO)[C@H]3CC[C@]12C)C(C)C	> 10	> 10
C[C@H]1CCC[C@@]2(C)C[C@H]3OO[C@@]12C=C3C(C)(C)OO	0.4 (≈ 1.49 µM)	0.2 (≈ 0.745 µM)
C=C(C)[C@@]1(O)CC[C@]2(C)[C@H]3CC[C@@H](C)[C@H]3[C@@H]21	> 10	> 10
C=C(C)[C@H]1[C@@H]2[C@H](C)CC[C@@H]2[C@@]2(C)CC[C@@H]12	3.2 (≈ 15.7 µM)	2.8 (≈ 13.7 µM)
C=C(CC[C@@H](C)[C@H]1CC[C@H]2[C@@H]3C[C@H]4OC[C@@]5(CC[C@H](O)C[C@]45O)[C@H]3CC[C@]12C)C(C)C	> 10	> 10
C[C@@H]1CC[C@@H](C(C)(C)O)C[C@]2(C)C1=C[C@H]1O[C@H]12 (relative stereo)	> 10	> 10
